Laboratory results as given in ChEMBL document CHEMBL4513216, “Probing the Open Global Health Chemical Diversity Library for Multistage-Active Starting Points for Next-Generation Antimalarials” (ACS Infect Dis, 2020).

Test: Toxicity liver stage against HepG2, at 10uM
Assay type: cell-based
Set-up: test concentration 10 uM, cell line HepG2-A16-CD81EGFP
Conditions: human, HepG2-A16-CD81EGFP cells; read-out: INHIBITION
Procedure, shortened: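 Uninfected HepG2-A16-CD81EGFP cells, 3 × 10^3 per well, 1536-well, plated on prespotted compound at 10 μM final, parasite-free screening media added to match infected plates; puromycin 10 μM positive, DMSO 0.5% negative; run in parallel with 48 h PbLuc assay at 37 °C, 5% CO2; viability by CellTiter-Glo luminescence, normalized to controls.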

Point of comparison: `CCOCCN1CCC(C(=O)c2cc(F)ccc2F)CC1`, cytotoxicity at 10 µM -7.33%. Against it:
- O=C1CN(c2ccc(CNC(=O)Nc3nnc(C4CC4)s3)cc2)CCN1 — higher, -3.73%
- Cc1cc(S(=O)(=O)N(CC(N)=O)CC(C)C)ccc1Br — lower, -10.1%
- OC(c1ccccc1)C1CCN(Cc2csc(-c3ncccn3)n2)CC1 (configuration not stated) — higher, -3.87%
- CC(C)(C)C(CCO)NC(=O)Nc1ccncc1 (configuration not stated) — higher, -3.28%
- CN1CCC(N[C@@H]2CO[C@H](CNC(=O)Nc3ccccc3)[C@H]2O)CC1 — higher, 6.31%
- COc1ccc(CC(=O)N2CC(=O)NCC(C)(C)C2)cc1 — higher, -0.634%
- O=C(Nc1cccc(C(F)(F)F)c1)N1CCN(CCn2ccnc2)CC1 — lower, -25.3%
- CS(=O)(=O)N1CCN(C(=O)C2CSCCC(=O)N2)CC1 (configuration not stated) — higher, 0.565%
- O=C(c1ccc2[nH]ccc2c1)N1CCCSCC1CN1CCCC1 (configuration not stated) — higher, 9.4%
- Cc1cncc(Oc2ccc(CN)cc2)n1 — higher, 9.81%
- CCc1cnc(N2CCC3(CCN(Cc4cccc(C)c4)C3=O)C2)nc1 (configuration not stated) — higher, -0.891%
- CCCS(=O)(=O)N1CCOC2(COCCN(C(C)=O)C2)C1 (configuration not stated) — higher, 19.9%
- O=C([C@H]1COC[C@H]2CN(CC3CC3)C[C@H]21)N1CCOCC1 — higher, 11.8%
- CO[C@@H]1CCN(c2ncc(F)cn2)[C@@H]2CN(CC3CC3)C[C@@H]21 — higher, 12.3%
- Cc1ccsc1C(=O)N1CCCn2nnc(Cn3cccn3)c2C1 — higher, 7.37%
- CC(C)Nc1ncnc2c1CCN(c1cc(C(F)(F)F)ncn1)CC2 — higher, 6.07%
- O=C(NCc1cccnc1)C1=NOC2(CCCN(CCO)C2)C1 (configuration not stated) — higher, 5.66%
- Clc1cccc(Cl)c1CNCCOc1ccccn1 — lower, -13.2%
- O=C(NCC(F)F)c1cc(-c2ccccc2)nc2ncnn12 — higher, -3.37%
- CCOC(=O)C1=NOC(Cc2cc(OC)c3c(c2)OCO3)C1 (configuration not stated) — higher, 9.98%
- Cc1cccc(NC(=O)c2cccc(OCc3nnnn3C)c2)n1 — higher, 3%
- CN[C@@H]1CCC[C@@H](Oc2ccccc2Oc2ccc(C)cc2)[C@@H]1O — lower, -14.2%
- Cc1nccn1-c1nccnc1C1CCCN(C2CCCC2)C1 (configuration not stated) — higher, -0.55%
- CN(C(=O)c1cn(C)cn1)[C@@H]1CCC[C@@H](Oc2ccccc2)[C@@H]1O — higher, 23%
- NCCn1nc(C2CCN(Cc3ccccc3)C2)c2nccnc21 (configuration not stated) — higher, 0.975%
- COc1cc(Br)cc(CNC2CCCNC2=O)c1O (configuration not stated) — higher, 2.37%
- CC(O)CN(Cc1cccc(C(=O)N(C)C)c1)c1ccccc1 (configuration not stated) — higher, 2.45%
- COCCCN(C)c1cc(C(F)(F)F)nc(-c2cccnc2)n1 — higher, -4.83%
- CN(Cc1cscn1)C(=O)C(c1ccccc1)N1CCSCC1 (configuration not stated) — higher, 9.26%
- Cc1n[nH]cc1CNC(=O)Nc1cccc(OCC(F)(F)F)c1 — higher, 8.64%
- N#Cc1c(Cl)nsc1NCc1ccc(N2CCSCC2)cc1 — higher, 1.24%
- CCS(=O)(=O)c1ccc(N2CCC(NC(=O)CC3CCCC3)CC2)cc1 — higher, 22.7%
- CNc1cc(N2CCCC2CNCc2ccco2)ncn1 (configuration not stated) — lower, -10.4%
- Cc1noc(CS(=O)(=O)C/C=C/c2ccccc2)n1 — lower, -10.9%
- CCSCc1cccc(NC(=O)N(C)Cc2ncnn2C)c1 — higher, -0.477%
- CCOc1ccccc1Oc1ccc(CN)cn1 — higher, 6.03%
- Cc1cnc(CCN(C)C(=O)c2ccc(O)nc2C)s1 — higher, -1.56%
- CCOc1ccc(CSC(C)c2nc(C)no2)nc1 (configuration not stated) — lower, -9.32%
- CCC1CN(C)c2ccccc2CN1C(=O)Nc1cccc(F)c1 (configuration not stated) — higher, 5.9%
- Cc1nc(CN2CCC23CCN(C(=O)c2ccco2)CC3)cs1 — lower, -98.9%
- CC(=O)NCC(=O)N1Cc2cnc(CC(C)C)nc2C1 — higher, -6.12%
- O=C(Nc1ccccc1)c1cccc(S(=O)(=O)NC[C@@H]2C[C@H](F)CN2)c1 — higher, 2.83%
- Cn1ccnc1C1CCN(S(=O)(=O)c2ccc3oc(=O)[nH]c3c2)CC1 — higher, 1.93%
- CSc1cccc(CN(C)C(=O)c2cccc(C3CCCNC3)c2)c1 (configuration not stated) — higher, -1.08%
- CCc1nnc(NC(=O)CCN2CC=C(c3cnn(C)c3)CC2)s1 — higher, 2.66%
- Cc1cccc2c(=O)c(C(=O)N3CCCC4(CN(C)C(=O)O4)C3)c[nH]c12 (configuration not stated) — higher, 10.5%
- CCC(C)Oc1ccc(CNCCNC(C)=O)cc1Cl (configuration not stated) — higher, 1.12%
- CCc1ncc(C(=O)N(C)Cc2cc(-c3ccncc3)no2)cn1 — lower, -13.2%
- Cc1ccc(CN(CCN(C)C)C(=O)Nc2ccc(C)c(C#N)c2)s1 — higher, 5.57%
- Cc1nccn1CCCN1CCC(c2nccn2CC2CCC2)CC1 — lower, -20.8%
- Cc1ccccc1N1CCCN(C(=O)CC2CN(C(C)C)CCO2)CC1 (configuration not stated) — higher, -3.11%
- Cc1c(NC(=O)c2ncn[nH]2)cccc1C(=O)NC(C)(C)C — lower, -8.93%
- Cc1cc(C(=O)NC(C)c2nnn[nH]2)c2cccc(C)c2n1 (configuration not stated) — lower, -16.4%
- Cc1ccccc1[C@@H]1CN(Cc2ccc(C(F)(F)F)nc2)C[C@H]1C(=O)O — higher, 5.33%
- CCc1nc(C2CCCN(C(=O)c3ccccc3F)C2)no1 (configuration not stated) — higher, 2.64%
- O=C(NCc1nn(-c2ccccc2)c2c1CCC2)C1CC1 — lower, -8.36%
- Cn1cc(NS(=O)(=O)c2ccc(C(F)(F)F)cc2)ccc1=O — higher, 6.08%
- CCn1cc(NC(=O)NCC(O)COc2ccccc2)cn1 (configuration not stated) — lower, -8.6%
- CCn1nc2c(cc1=O)CN(Cc1nc(-c3cccs3)no1)CC2 — lower, -8.99%
- NC(=O)C1CCCN(c2ccc(CNC(=O)c3cnsn3)cc2)C1 (configuration not stated) — higher, 2.25%
- c1cc(CNCC2CNc3ccnn3C2)cc(OC2CCCC2)n1 (configuration not stated) — higher, -3.02%
- CCN1CCN(CCNC(=O)c2ccn(-c3ccc(F)cc3)n2)CC1 — lower, -26.2%
- Cc1nc(C)n(C2CCCN(C(=O)c3cscn3)C2)n1 (configuration not stated) — lower, -8.78%
- CCCNC(=O)CNc1cc(C#N)ccc1OCC — lower, -11.6%
- Cc1nc(C)n(CC2CCCN2Cc2nc(N)c3ccccc3n2)n1 (configuration not stated) — higher, -0.192%
- Cc1nc(C)n(CC2CCCN(Cc3nc(C4CC4)no3)C2)n1 (configuration not stated) — lower, -7.76%
- Cn1ccnc1CN1CCCCC1Cn1cccn1 (configuration not stated) — higher, 5.94%
- Cc1nc(CN2CCCN(C(=O)c3ccccn3)CC2)oc1C — higher, 0.289%
- CC(c1nc(C2CC2)no1)N1CCN(Cc2cccc(C#N)c2)CC1 (configuration not stated) — higher, 3.92%
- COc1ccc(CN(C)[C@@H]2COC[C@H]2c2ccc(F)cc2)c(OC)c1 — higher, 8.54%
- CC(C)NC(=O)[C@@]12CCO[C@@H]1CCN(Cc1ccco1)C2 — higher, -3.31%
- CC(C)NC(=O)N1CCC2(CCC(=O)N2CCN(C)C)CC1 — higher, -7.13%
- O=C(NCc1cn2c(n1)CN(CC1CCOCC1)CC2)C1CCC1 — lower, -12.1%
- Cc1nc(N2CCOCC2)nc2c1CCN(Cc1ccsc1)CC2 — lower, -130%
- O=C(NCCc1ccccn1)[C@@H]1CC[C@@H]2[C@@H](CCN2Cc2ccoc2)O1 — higher, 8.21%
- Cc1ccc(CNC2CC3(CCN(CCO)CC3)c3ccccc32)s1 (configuration not stated) — lower, -108%
- O=C(c1ccccc1)N1CCC2(CC1)CNc1c(F)cccc12 — higher, 7.33%
- CN(C)Cc1cncc2c1CCN(Cc1cnn(C)c1)C2 — higher, 4.13%
- Cc1nnsc1CN1C[C@H]2CC[C@@H](C1)N(Cc1ccccc1)C2 — higher, 9.47%
- CSc1ccccc1CN1C[C@@H]2CC[C@H]1CN(Cc1[nH]cnc1C)C2 — lower, -8.96%
- CC1(C)CC(n2cc3nc(N4CCOCC4)[nH]cc-3c2=O)CC(C)(C)N1 — lower, -19.9%
